Results on one compound are retold here after ChEMBL document CHEMBL3425405, “Discovery of Small Molecules for Up-Regulating the Translation of Antiamyloidogenic Secretase, a Disintegrin and Metalloproteinase 10 (ADAM10), by Binding to the G-Quadruplex-Forming Sequence in the 5' Untranslated Region (UTR) of Its mRNA” (J Med Chem, 2015).

Active and inactive are the calls of the source. The rule behind the calls is not given here.

The subject of experiment [1] is HeLa. Kind of experiment: Binding affinity to ADAM10 5'-UTR RNA QGRS (unknown origin) transfected in human HeLa cells assessed as increase in ADAM10 translation efficiency at 1 uM after 24 hrs by Renilla/firefly dual luciferase reporter assay. The format is cell-based. In outline: (§1)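 HeLa cells transfected with 0.8 μg 5′UTR-Wt or 5′UTR-Mut dual-luciferase plasmid. After 12 h, incubated 24 h with 0, 0.5, 1 or 2.5 μM compound. Renilla luciferase normalized to firefly and expressed relative to the ligand-free control; mean ± SD of three independent experiments, each in triplicate.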
For orientation: In a reporter assay the amount or activity of a reporter protein is the signal.

Experiment [2] has as its system HeLa. The experiment is described as follows: Binding affinity to ADAM10 A10-RNA QGRS (unknown origin) transfected in human HeLa cells assessed as increase in ADAM10 translation efficiency at 1 uM after 24 hrs by Renilla/firefly dual luciferase reporter assay. The class given is cell-based. The method, boiled down: (§2)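 HeLa cells transfected with 0.8 μg A10-Wt, A10-Mut or A10-Del plasmid (G-quadruplex motif upstream of Renilla in psiCHECK-2). Screening: 24 h at a single 2 μM concentration. Follow-up: plasmid for 12 h, then 0, 0.5, 1 or 2.5 μM for 24 h. Renilla normalized to firefly, relative to untreated control; mean ± SD of three independent measurements.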

Experiment [3] deals with HeLa. Kind of experiment: Binding affinity to ADAM10 A10-RNA QGRS (unknown origin) transfected in human HeLa cells assessed as increase in ADAM10 translation efficiency at 2.5 uM after 24 hrs by Renilla/firefly dual luciferase reporter assay. The format is cell-based. The method, boiled down: as §2
A further experiment relates to HEK293. The experiment is described as follows: Reduction in Abeta40 protein production in APP expressing HEK cells at 1 uM after 48 hrs by ELISA method. The format is functional, Homo sapiens. Also noted: scale not given: the % may be the effect or the level left. The method, boiled down:
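HEK-APP cells treated 48 h with increasing compound concentrations (0.75, 1, 1.5 μM). Secreted Aβ40 in equal amounts of conditioned medium quantified by sandwich ELISA. Values expressed relative to blank control; mean ± SD of three independent experiments.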
(In general: An ELISA detects its analyte on a solid surface through an enzyme-linked reagent.)

The test system of experiment [4] is HEK-APP. The experiment is described as follows: Binding affinity to ADAM10 A10-RNA QGRS (unknown origin) transfected in HEK-APP cells assessed as increase in ADAM10 protein expression at 1 uM after 48 hrs by Western blotting method. The format is cell-based. The method, boiled down:
(§3)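 HEK-APP cells (DMEM, 10% FBS, 2 mM glutamine, 0.2 mg/mL G418) treated with 0, 0.5, 0.75, 1 or 1.5 μM compound for 48 h. Lysates in Tris/NaCl/EDTA/1% Triton buffer immunoblotted for ADAM10, APP and β-actin; conditioned medium blotted for sAPPα. Signal by densitometry, normalized to β-actin, relative to blank control; mean ± SD, three independent experiments.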
A general note: A western blot detects proteins with antibodies after separation by electrophoresis.

The subject of experiment [5] is HeLa. Kind of experiment: Binding affinity to ADAM10 5'-UTR RNA QGRS (unknown origin) transfected in human HeLa cells assessed as increase in ADAM10 translation efficiency at 0.5 uM after 24 hrs by Renilla/firefly dual luciferase reporter assay. The class given is cell-based. In outline:
as §1

Experiment [6] concerns HeLa. The experiment is described as follows: Binding affinity to ADAM10 5'-UTR mutant RNA QGRS (unknown origin) transfected in human HeLa cells assessed as increase in ADAM10 translation efficiency at 1 uM after 24 hrs by Renilla/firefly dual luciferase reporter assay. The class given is cell-based. The method, boiled down:
as §1

Experiment [7] relates to HEK-APP. Kind of experiment: Binding affinity to ADAM10 A10-RNA QGRS (unknown origin) transfected in HEK-APP cells assessed as increase in ADAM10 protein expression at 0.5 uM after 48 hrs by Western blotting method. The class given is cell-based. The method, boiled down: as §3
The subject of experiment [8] is HEK-APP. Kind of experiment: Binding affinity to ADAM10 A10-RNA QGRS (unknown origin) transfected in HEK-APP cells assessed as increase in ADAM10 protein expression at 0.75 uM after 48 hrs by Western blotting method. The format is cell-based. In outline: as §3
The subject of experiment [9] is HEK-APP. The experiment is described as follows: Binding affinity to ADAM10 A10-RNA QGRS (unknown origin) transfected in HEK-APP cells assessed as increase in ADAM10 protein expression at 1.5 uM after 48 hrs by Western blotting method. The class given is cell-based. The method, boiled down:
as §3

Experiment [10] relates to HeLa. Kind of experiment: Binding affinity to N-Ras RNA QGRS (unknown origin) transfected in human HeLa cells assessed as increase in ADAM10 translation efficiency at 2.5 uM after 24 hrs by Renilla/firefly dual luciferase reporter assay. The class given is cell-based. In outline: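 HeLa cells carrying luciferase reporter plasmids with the N-Ras, Bcl-2 or VEGF 5′-UTR quadruplex (or its mutant) treated with compound up to 2.5 μM for 24 h. Renilla/firefly luciferase activity then measured.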

Experiment [11] deals with HEK-APP. The experiment is described as follows: Binding affinity to ADAM10 A10-RNA QGRS (unknown origin) transfected in HEK-APP cells assessed as change in ADAM10 mRNA expression at 0.5 to 1.5 uM after 48 hrs by RT-PCR method. The class given is cell-based. The method, boiled down: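 HEK-APP cells cultured 48 h with 0, 0.5, 0.75, 1 or 1.5 μM compound. Total RNA isolated and ADAM10 mRNA measured by RT-PCR, normalized to β-actin.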

Experiment [12] concerns the target T1, Disintegrin and metalloproteinase domain-containing protein 10 (Homo sapiens) (UniProt O14672).
T1 sequence (whole entry): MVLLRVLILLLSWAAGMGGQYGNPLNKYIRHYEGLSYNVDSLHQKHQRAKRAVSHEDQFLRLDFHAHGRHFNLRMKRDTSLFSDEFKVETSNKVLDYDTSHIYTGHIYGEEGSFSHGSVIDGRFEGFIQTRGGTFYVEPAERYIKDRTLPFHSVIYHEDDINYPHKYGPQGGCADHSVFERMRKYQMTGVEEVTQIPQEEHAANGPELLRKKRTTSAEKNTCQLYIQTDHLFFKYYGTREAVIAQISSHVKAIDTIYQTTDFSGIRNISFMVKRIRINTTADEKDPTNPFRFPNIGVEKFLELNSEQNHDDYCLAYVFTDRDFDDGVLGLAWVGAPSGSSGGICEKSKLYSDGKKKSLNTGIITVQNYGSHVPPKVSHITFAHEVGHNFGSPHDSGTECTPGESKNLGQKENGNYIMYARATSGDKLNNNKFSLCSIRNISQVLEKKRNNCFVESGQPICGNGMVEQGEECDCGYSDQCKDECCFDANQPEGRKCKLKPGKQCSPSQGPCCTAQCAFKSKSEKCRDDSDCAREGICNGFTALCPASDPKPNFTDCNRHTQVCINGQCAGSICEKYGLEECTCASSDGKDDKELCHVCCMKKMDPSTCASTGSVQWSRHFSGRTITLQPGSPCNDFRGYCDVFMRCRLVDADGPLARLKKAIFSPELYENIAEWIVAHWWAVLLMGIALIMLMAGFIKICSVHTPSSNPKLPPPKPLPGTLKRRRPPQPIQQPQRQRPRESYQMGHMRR
The experiment is described as follows: Activation of human recombinant ADAM10 assessed as increase in enzyme activity at 0.25 to 4 uM pre-incubated for 20 mins before fluorogenic alpha-secretase substrate addition and measured 1 hr post substrate addition by monochromator-based multimode microplate reader based method. In outline: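 Recombinant human ADAM10 (50 ng total protein per sample) preincubated 20 min with 0, 0.25, 0.5, 1, 2, 4 μM compound. Then 2× reaction buffer added (50 μM Tris, 4 μM ZnCl2, 0.01% Brij-35, pH 9.0) with 20 μM fluorogenic α-secretase substrate. Incubated 1 h at 37 °C in the dark; fluorescence read at ex 340/em 490 nm.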

Take `CCn1c2ccccc2c2cc(/C=C/c3cc(N4CCN(C)CC4)c4ccccc4[n+]3C)ccc21.[I-]`: the Activity in the experiment with HeLa [1] came to 22.5%; in the experiment on HeLa [2] it was 46.9%; in the experiment with HeLa [3], 87.3%; in the experiment on HEK293 it was 20.7%; in the experiment with HEK-APP [4] it was 76.8%; in the experiment with HeLa [5], 9.7%. The Activity amounted to 20.2% in the experiment on HEK-APP [7], 55.1% in the experiment with HEK-APP [8], 92.9% with HEK-APP [9] and 20% in the experiment with HeLa [10]. The result with HeLa [6] and in the experiment on HEK-APP [11] was inactive. In addition, the outcome in experiment [12] was Active.
